The nature of data set [1]: Cytotoxicity against MDCK cells assessed reduction in cell viability after 48 hrs by MTT assay. Conditions: dog, read-out: CTD50. The data set is classed as cell-based, Canis lupus familiaris. Summed up: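 MDCK monolayers were grown in MEM with 5% fetal calf serum and washed with serum-free MEM. Compounds (5 mg/ml DMSO stock) were applied as twofold dilutions, 1000–4 microgram/ml in MEM, for 48 h at 37°C. After PBS washes, MTT (0,5 mg/ml) was added for 60 min at 37°C, 5% CO2. Formazan was dissolved in DMSO and read at 535 nm. CTD50 is the concentration cutting viability 50%.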
A general note: Tetrazolium assays rely on reduction of a dye to a coloured formazan, in cell work by metabolically active cells.

Data set [2] is described as follows: Selectivity index, ratio of CTD50 for MDCK cells to ED50 for Influenza A virus (A/California/07/09(H1N1)) pdm09. Format: toxicity, cell-based. Conditions: dog, read-out: Selectivity Index.

Five molecules from ChEMBL document CHEMBL3352088, “Novel derivatives of usnic acid effectively inhibiting reproduction of influenza A virus” (Bioorg Med Chem, 2014) can be followed below.

Regarding `CC(=O)C1=C(O)C[C@H]2Oc3c(C(C)=O)c(O)c(C)c(O)c3[C@@]2(C)C1=O`, the CC50 at 48 h in data set [1] worked out at 14.5 µM. For the same molecule, the selectivity ratio in data set [2] came to 1.8.

On to `COc1c(C)c(O)c(C(C)=O)c2c1[C@]1(C)C(=Cc3c(c(C)nn3-c3ccccc3)CC13CO3)O2` (single isomer, unassigned; (+)), for which the CC50 at 48 h in data set [1] came to 681 µM. In addition, the selectivity ratio in data set [2] came out at 2.6.

`COc1c(C)c(O)c(C(=O)/C=C/c2ccccc2)c2c1[C@]1(C)C(=Cc3c(c(C)nn3-c3ccccc3)CC13CO3)O2` (single isomer, unassigned; (+)): in data set [1], the CC50 at 48 h turned out to be 18.3 µM. Besides, the selectivity ratio in data set [2] is 3.3.

On to `CC(=O)C1=C(O)C=C2Oc3c(C(C)=O)c(O)c(C)c(O)c3[C@@]2(C)C1=O` [(+)-USNIC ACID], for which the CC50 at 48 h in data set [1] turned out to be 424 µM. In data set [2], the selectivity ratio is 8.2.

For `CC(=O)C1=C(O)C=C2Oc3c(C(C)=O)c(O)c(C)c(O)c3[C@]2(C)C1=O` [(-)-USNIC ACID], the CC50 at 48 h in data set [1] came to 134 µM. Besides, in data set [2], the selectivity ratio turned out to be 10.2.
